Experimental data taken from article PMC6619336 (Clinical Pharmacology in Drug Development, 2018).
Like-named read-outs stand apart in the source and are kept apart here. Marks after values point to notes of the source that are not given here.

Columns and labels:
[1] = 300‐mg dose (capsule); mean ± SD; study 15L‐CL‐001; cited from earlier work
[2] = type: in vivo, human
Outline: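 Six healthy men were dosed fasted, orally, once at 200 mg of 14C-labelled test compound (1.8 MBq) in water with 8% hydroxypropyl-β-cyclodextrin. Blood was drawn predose and from 15 min to 72 h, kept on ice, and spun at 1500g for 10 min at 4 °C within 30 min. Plasma radioactivity was read by liquid scintillation and parent by LC-MS/MS. Parameters were noncompartmental, with values below LLOQ set to zero.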

[3] = Safety and tolerability of single-dose amenamevir in healthy volunteers; type: in vivo, human; details: single 200 mg dose; for subjects with treatment‐emergent AEs: 6 subjects dosed
Outline: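 Six healthy men aged 18–65 years received one fasted oral 200 mg dose and were monitored from screening through admission, discharge and a post-study visit. Adverse events were collected from spontaneous reports and non-leading questioning, coded with MedDRA v10.0, and graded for severity and treatment relation. Checks covered blood pressure, heart rate, ECG, physical examination, chemistry, hematology, urinalysis, serology and drug/alcohol screens.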

[4] = single 300‐mg (capsule) dose, day 1 of administration; study 15L‐CL‐003; cited from earlier work
cytochrome P450 (CYP) 3A = details: cited from earlier work
[5] = type: in vivo, human; remark: listed apart in the source
Outline: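 Healthy men (n = 6) got one fasted oral 200 mg dose of 14C-labelled test compound (1.8 MBq) in water with 8% hydroxypropyl-β-cyclodextrin. Urine and feces were collected for 8 days. Expired air was sampled predose to 72 h and trapped in 1 N hyamine hydroxide with phenolphthalein. Urine and feces were homogenized, and radioactivity was read by liquid scintillation. Urinary parent was measured by LC-MS/MS. CL_R = Ae/AUC over the largest common quantifiable interval.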

[6] = healthy volunteers, cited from earlier work
VZV = details: preclinical studies; cited from earlier work
[7] = subjects with severe renal impairment; cited from earlier work
[8] = subjects with moderate hepatic impairment; cited from earlier work
[9] = 300‐mg dose (capsule); mean ± SD; study 15L‐CL‐002; cited from earlier work
[10] = Metabolic profiling of 14C-amenamevir in plasma, urine and feces; type: in vivo, human; details: single oral 200 mg
Outline: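 After one fasted oral 200 mg dose of 14C-labelled test compound in 8% hydroxypropyl-β-cyclodextrin, healthy men gave plasma predose and at 0.5, 1, 2, 4, 6, 8, 10 and 12 h. Urine and fecal homogenates (stored at −70 °C) were also collected. Radiochromatograms were run by HPLC for all matrices. Urine and fecal metabolites were identified by LC-MS/MS.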

[11] = ^14C‐radioactivity in plasma, single oral 200 mg, n = 6, mean ± SD
[12] = ^14C‐radioactivity in whole blood, single oral 200 mg, n = 6, mean ± SD
[13] = ^14C‐radioactivity, single oral 200 mg
[14] = single oral 200 mg, n = 5, mean ± SD, 8 days of sampling

In the case of `Cc1cccc(C)c1N(CC(=O)Nc1ccc(-c2ncon2)cc1)C(=O)C1CCS(=O)(=O)CC1` [Amenamevir], the “half‐life” value [1] is listed as 6.88 ± 0.56 h, the “peak concentration of drug in blood plasma” value [1] is listed as 1040 ± 264 ng/mL and the AUCinf [2, 11] is listed as 10,997 ± 2530 ng · h/mL. The AUClast [2, 11] was 10,076 ± 2912 ng · h/mL, the Cmax [2, 11] was 1041 ± 324 ng/mL and the t½ [2, 11] was 8.03 ± 0.81 h. For the same molecule, the tmax ([2]; ^14C‐radioactivity in plasma, single oral 200 mg, n = 6, median (range)) was 1.00 (1.00–3.02) hours, the AUCinf [2, 12] was 10,425 ± 2265 ng · h/mL and the AUClast [2, 12] was 8530 ± 2263 ng·h/mL. The Cmax [2, 12] was 919 ± 284 ng/mL, the t½ [2, 12] was 9.19 ± 2.13 h and the tmax ([2]; ^14C‐radioactivity in whole blood, single oral 200 mg, n = 6, median (range)) was 1.00 (1.00–2.00) hours. For the same molecule, the “Whole blood:plasma ratio of AUCinf” value [2, 13] was 0.951, the “Whole blood:plasma ratio of AUClast” value [2, 13] was 0.852 and the “Whole blood:plasma ratio of Cmax” value [2, 13] was 0.885. For the same molecule, the AUC(0-inf) ([2]; human, plasma, po, 200 mg) was 8820 ± 2510 ng·h/mL, the AUC(0-t) ([2]; human, plasma, po, 200 mg) was 8690 ± 2490 ng·h/mL and the Cmax ([2]; human, plasma, po, 200 mg) was 1020 ± 404 ng/mL. The half-life ([2]; human, plasma, po, 200 mg) was 7.65 ± 0.49 h, the tmax ([2]; human, plasma, po, 200 mg) was 1.5 h and the “clinical laboratory evaluations, vital signs, electrocardiogram recordings” value [3] was “No clinically important abnormalities”. The “deaths, serious AEs, or AEs resulting in discontinuation” value [3] was “No deaths, serious AEs, or AEs resulting in discontinuation were reported”, the “subjects with treatment‐emergent AEs” value [3] was 3 and the “subjects with treatment‐emergent AEs” value ([3]; listed as amenamevir) was “Three”. For the same molecule, the “severity of AEs” value ([3]; all 3 AEs) was “mild”, the safety and tolerability ([3]; healthy male subjects, n = 6) was “safe and well tolerated” and the “drug excreted in the urine” value [4] was 11.07%. The renal clearance [4] was 2.45 L/h, the “relation to CYP3A” value (cytochrome P450 (CYP) 3A) was “both a substrate and inducer” and the CL renal ([5]; human, urine and plasma, po, 200 mg) was 40.7 mL/min. For the same molecule, the “dose eliminated by 168 hours after the dose” value ([5]; single oral 200 mg) was > 95%, the “Ae expired air (cumulative recovery of ^14C‐radioactivity)” value ([5]; single oral 200 mg, N = 6, listed as 14C‐amenamevir) was 0% and the “Ae urine (cumulative recovery of ^14C‐radioactivity)” value ([5]; single oral 200 mg, N = 6, mean ± SD, 8 days of sampling) was 20.6 ± 4.0%. The “Ae feces (cumulative recovery of ^14C‐radioactivity)” value [5, 14] was 74.6 ± 3.0 ^a %, the “Ae total (cumulative recovery of ^14C‐radioactivity)” value [5, 14] was 95.3% and the “Ae total (cumulative recovery of ^14C‐radioactivity)” value ([5]; single oral 200 mg, n = 5, mean ± SD, 8 days of sampling, listed as 14C‐amenamevir) was 95.3 ± 1.8 ^a %. For the same molecule, the “Cumulative Aelast (amenamevir excreted into urine)” value ([5]; unchanged amenamevir in urine by LC‐MS/MS, single oral 200 mg, N = 6, mean ± SD) was 20.9 ± 5.5 mg, the “dose proportionality of pharmacokinetics” value [6] was “less than dose proportional” and the safety and tolerability ([6]; single doses of 5 to 2400 mg or 300 to 600 mg/day for 7 days) was “safe and well tolerated”. The “activity against VZV compared with acyclovir and valacyclovir” value (VZV) was “more potent than acyclovir and valacyclovir”, the “renal clearance in severe renal impairment” value [7] was “reduced renal clearance” and the “pharmacokinetic profile in moderate hepatic impairment” value [8] was “not significantly altered”. For the same molecule, the “half‐life” value [9] was 7.85 ± 1.62 h, the “peak concentration of drug in blood plasma” value [9] was 1093 ± 201 ng/mL and the “share of the administered dose in feces” value ([10]; feces 0 to 72 hours after the dose) was < 0.1%. For the same molecule, the “share of the total radioactivity in plasma” value ([10]; plasma samples 0.5 to 12 hours after the dose) was 80% and the “share of the total radioactivity excreted in urine” value ([10]; urine 0–48 hours after the dose) was “approximately 55%”.
